“And” between values parts separate entries of the source, which are not always exact repeats. Equal values may be shown once.
Experiments:
α1β2γ2 GABAA receptor [1] = target: T1, α1β2γ2 GABAA receptor (Homo sapiens, UniProt P14867+P18507+P47870); assay: Synergy with diazepam, α1β2γ2 in Ltk cells, isobolographic analysis; assay type: cell-based; conditions: for concentration applied alone required to reach 150% effect level: α1β2γ2, isobologram
α4β3δ GABAA receptor [2] = target: T2, α4β3δ GABAA receptor (Homo sapiens, UniProt P28472+P48169); assay: Synergy with diazepam, α4β3δ in CHO cells; assay type: cell-based
α1β2γ2 GABAA receptor [3] = target: T1, α1β2γ2 GABAA receptor; assay: P4S concentration-response with and without 200 nM zuranolone, Ltk cells; assay type: cell-based; conditions: for EC50: EC50 of P4S, α1β2γ2, Ltk cells
In short: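 Ltk cells stably expressing α1β2γ2; whole-cell patch clamp at −80 mV, n = 11. P4S was applied at 0.1–1000 μM in log steps, with or without a fixed 200 nM test compound. Currents were normalized to the maximum current from a saturating GABA concentration.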

PTZ-induced seizures = assay: Pentylenetetrazole-induced seizures; assay type: in vivo, mouse; conditions: vehicle 751 ± 67 s
[4] = target: human recombinant α1β1γ2 GABAA receptor (Homo sapiens, UniProt P14867+P18505); assay: Two electrode voltage clamp, α1β1γ2 in Xenopus oocytes; assay type: cell-based
In short: (§1)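 Xenopus oocytes expressing subunit cDNA; two-electrode voltage clamp at −80 mV, 18 °C, superfused with OR2 medium pH 7.4. Submaximal GABA given alone for 15 s, then co-applied with test compound at half-log steps 0.1–10 μM (0.3% DMSO). GABA: 10 μM for α1β1γ2, 3 μM for α6β3δ. n = 3 cells per concentration. Potentiation = peak amplitude with test compound / GABA alone ×100.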

[5] = target: human recombinant α5β3γ2 GABAA receptor (Homo sapiens, UniProt P28472+P31644); assay: IonWorks Barracuda patch clamp, α5β3γ2 in HEK cells; assay type: cell-based
In short: (§2)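 HEK cells stably expressing human receptors; automated perforated-patch whole-cell recording at −70 mV. Extracellular buffer pH 7.4; KCl-based intracellular solution pH 7.2. Submaximal GABA applied alone, then co-applied with test compound at half-log steps 0.01–30 μM (0.3% DMSO, 0.02% Cremophor); n = 4 per concentration. GABA: 5 μM α1β3γ2, 2 μM α2β3γ2, 12.5 μM α3β3γ2, 2 μM α5β3γ2. Potentiation = peak with test compound / peak with GABA alone ×100.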

[6] = test system: other ion channel and hormone receptors, including AMPA and NMDA; conditions: ref Martinez-Botella et al., 2017; cited from earlier work
glycine = conditions: 10 μM, ref Martinez-Botella et al., 2017; cited from earlier work
[7] = target: human recombinant α2β2γ2 GABAA receptor (Homo sapiens, UniProt P47869+P47870); assay: Whole cell patch clamp, GABA-evoked currents, α2β2γ2 in Ltk cells; assay type: cell-based
In short: (§3)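 Whole-cell patch clamp at −80 mV in Ltk cells (stable α1β2γ2, n = 7; α2β2γ2, n = 3) or CHO cells (transient α4β3δ, n = 6). Each cell received test compound (0.1% DMSO) sequentially at 0.01–10 μM, 30 s before each 2 s pulse of 2 μM GABA. Gravity-fed perfusion, exchange within 300–500 ms. For δ-containing cells, DS-2 was applied at the end to confirm δ expression. Potentiation = peak ratio ×100.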

dentate granule cells = assay: Acute hippocampal slice recording, tonic current and sIPSCs after washout; assay type: cell-based, mouse; conditions: for tonic current density: 15 min pre-incubation, 30–50 min wash; for sIPSC amplitude / sIPSC decay: after 30–50 min wash
In short: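 Acute brain slices from postnatal day 21 C57 mice were held in a holding chamber with 0.1 or 1 μM test compound for 15 min. They were then perfused (2 mL/min) with oxygenated ACSF for 30–50 min before whole-cell patch clamp of dentate granule cells (n = 6–7). Tonic current is the baseline shift with 100 μM picrotoxin, divided by capacitance. sIPSCs were inspected visually and only single-peak events were kept.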

α4β3δ GABAA receptor [8] = target: T2, α4β3δ GABAA receptor; assay: Whole cell patch clamp, GABA-evoked currents, α4β3δ in CHO cells; assay type: cell-based
In short: as §3

[9] = Phase 1, healthy volunteers, ref Hoffmann et al., 2019, cited from earlier work
sigma = conditions: 10 μM, ref Martinez-Botella et al., 2017; cited from earlier work
β-band EEG power = assay: PharmacoEEG, β-band EEG power and sleep/wake; assay type: in vivo; conditions: rat; for sleep time: p < 0.05
In short: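 Adult male Sprague Dawley rats (n = 7 per group) with implanted epidural EEG screw electrodes and EMG were tested after 2 weeks' recovery. After 1 h baseline, they received test compound (0.3, 3 or 20 mg/kg) or vehicle (30% SBECD) PO, followed by 6 h continuous EEG. Sleep/wake was scored in 10 s epochs from EEG/EMG and checked by a blinded expert. Analysis used one-way ANOVA and two-way repeated-measures ANOVA vs vehicle.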

[10] = test system: transient receptor potential cation channel subfamily V member 1 receptor; conditions: 10 μM; ref Martinez-Botella et al., 2017; cited from earlier work
α1β2γ2 GABAA receptor [11] = target: T1, α1β2γ2 GABAA receptor; assay: Whole cell patch clamp, GABA-evoked currents, α1β2γ2 in Ltk cells; assay type: cell-based
In short: as §3

[12] = target: human recombinant α3β3γ2 GABAA receptor (Homo sapiens, UniProt P28472+P34903); assay: IonWorks Barracuda patch clamp, α3β3γ2 in HEK cells; assay type: cell-based
In short: as §2

[13] = target: human recombinant α6β3δ GABAA receptor (Homo sapiens, UniProt P28472+Q16445); assay: Two electrode voltage clamp, α6β3δ in Xenopus oocytes; assay type: cell-based
In short: as §1

[14] = target: human recombinant α1β3γ2 GABAA receptor (Homo sapiens, UniProt P14867+P28472); assay: IonWorks Barracuda patch clamp, α1β3γ2 in HEK cells; assay type: cell-based
In short: as §2

[15] = Plasma and brain concentrations in PTZ behavioral study; assay type: in vivo; conditions: mouse, between 0.3 and 1 mg/kg PO
In short: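 Plasma and brain were collected from a subset of PTZ-study mice plus satellite PK mice (n = 3–4 per dose) after PO dosing. Brain was homogenized in 3 vol PBS, extracted by acetonitrile protein precipitation with internal standard, and quantified by LC-MS/MS against a spiked calibration curve.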

[16] = Brain and plasma pharmacokinetics after single IP or PO dose; assay type: in vivo, mouse; conditions: for time of maximum plasma concentration (Cmax) post dose: CD1 mouse; for Cmax / bioavailability: male, CD-1, mouse, plasma, 10 mg/kg
In short: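 Adult male CD-1 mice received a single 10 mg/kg dose: IP in 15% HP-β-CD or PO in 30% SBECD. Sampling: IP at 0.5–8 h (n = 2 per time point); PO at 0.167–12 h (n = 3 per time point). Plasma (K2 EDTA) and snap-frozen brain were collected. Brain was homogenized in 3 vol PBS, extracted by acetonitrile precipitation with internal standard, and assayed by LC-MS/MS (C18, water:methanol gradient, positive MRM). Brain:plasma ratio from a single point at 1 h.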

[17] = Plasma concentrations in rats designated for pharmacokinetic analysis; assay type: in vivo; conditions: rat, po
[18] = target: human recombinant α2β3γ2 GABAA receptor (Homo sapiens, UniProt P28472+P47869); assay: IonWorks Barracuda patch clamp, α2β3γ2 in HEK cells; assay type: cell-based
In short: as §2

8 cardiac ion channels = conditions: ref Martinez-Botella et al., 2017; cited from earlier work
[19] = test system: 22 nuclear hormone receptors; conditions: ref Martinez-Botella et al., 2017; cited from earlier work

T2 sequence (P48169 36-554): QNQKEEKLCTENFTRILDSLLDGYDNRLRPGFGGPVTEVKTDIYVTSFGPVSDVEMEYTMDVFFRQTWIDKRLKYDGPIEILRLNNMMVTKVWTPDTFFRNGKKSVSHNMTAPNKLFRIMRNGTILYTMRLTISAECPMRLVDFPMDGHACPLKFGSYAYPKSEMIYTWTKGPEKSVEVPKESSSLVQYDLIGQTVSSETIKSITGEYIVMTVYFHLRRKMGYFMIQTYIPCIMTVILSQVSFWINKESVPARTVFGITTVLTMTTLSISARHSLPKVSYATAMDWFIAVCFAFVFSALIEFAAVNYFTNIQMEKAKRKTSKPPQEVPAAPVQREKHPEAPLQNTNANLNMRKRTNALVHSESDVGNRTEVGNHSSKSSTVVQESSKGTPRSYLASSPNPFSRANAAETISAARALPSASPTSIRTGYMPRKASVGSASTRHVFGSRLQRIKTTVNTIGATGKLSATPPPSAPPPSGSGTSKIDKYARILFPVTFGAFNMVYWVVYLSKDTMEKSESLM
T2 sequence (P28472 26-473): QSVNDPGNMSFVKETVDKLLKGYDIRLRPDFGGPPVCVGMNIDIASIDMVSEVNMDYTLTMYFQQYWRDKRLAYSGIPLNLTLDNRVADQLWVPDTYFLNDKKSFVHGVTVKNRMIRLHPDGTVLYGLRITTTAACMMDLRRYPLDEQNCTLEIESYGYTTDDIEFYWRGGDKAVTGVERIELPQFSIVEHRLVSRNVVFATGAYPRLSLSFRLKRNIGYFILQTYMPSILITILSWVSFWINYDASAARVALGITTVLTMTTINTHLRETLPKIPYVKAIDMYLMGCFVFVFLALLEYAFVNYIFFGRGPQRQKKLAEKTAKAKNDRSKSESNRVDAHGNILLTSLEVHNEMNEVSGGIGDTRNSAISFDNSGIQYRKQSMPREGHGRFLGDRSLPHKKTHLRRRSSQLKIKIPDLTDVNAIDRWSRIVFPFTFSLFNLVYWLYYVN
T2 sequence (O14764 17-452 partner limits assumed): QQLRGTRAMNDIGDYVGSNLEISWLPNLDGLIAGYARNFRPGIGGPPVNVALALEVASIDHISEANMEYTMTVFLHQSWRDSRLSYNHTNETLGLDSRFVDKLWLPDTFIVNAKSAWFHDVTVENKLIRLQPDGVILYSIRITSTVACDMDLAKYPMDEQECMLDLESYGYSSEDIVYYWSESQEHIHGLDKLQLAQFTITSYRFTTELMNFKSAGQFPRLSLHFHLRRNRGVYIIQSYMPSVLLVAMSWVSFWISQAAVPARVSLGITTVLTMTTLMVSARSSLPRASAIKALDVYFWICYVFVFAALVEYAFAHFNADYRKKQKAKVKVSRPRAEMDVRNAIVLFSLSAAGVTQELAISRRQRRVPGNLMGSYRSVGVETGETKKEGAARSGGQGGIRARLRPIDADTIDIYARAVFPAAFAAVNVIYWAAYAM
T1 sequence (P14867 28-456): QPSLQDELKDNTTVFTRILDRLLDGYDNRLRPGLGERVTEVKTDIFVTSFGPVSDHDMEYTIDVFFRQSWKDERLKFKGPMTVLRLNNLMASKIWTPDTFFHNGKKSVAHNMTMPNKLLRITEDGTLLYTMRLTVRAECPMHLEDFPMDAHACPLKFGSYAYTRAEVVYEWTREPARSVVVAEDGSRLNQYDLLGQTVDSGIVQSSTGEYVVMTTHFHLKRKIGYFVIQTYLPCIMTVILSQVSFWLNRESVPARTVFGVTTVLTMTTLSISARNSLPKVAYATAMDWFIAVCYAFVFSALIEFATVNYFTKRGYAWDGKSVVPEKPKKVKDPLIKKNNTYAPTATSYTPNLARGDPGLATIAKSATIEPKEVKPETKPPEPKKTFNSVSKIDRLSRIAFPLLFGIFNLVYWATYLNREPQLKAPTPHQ
T1 sequence (P47870 25-512 limits assumed): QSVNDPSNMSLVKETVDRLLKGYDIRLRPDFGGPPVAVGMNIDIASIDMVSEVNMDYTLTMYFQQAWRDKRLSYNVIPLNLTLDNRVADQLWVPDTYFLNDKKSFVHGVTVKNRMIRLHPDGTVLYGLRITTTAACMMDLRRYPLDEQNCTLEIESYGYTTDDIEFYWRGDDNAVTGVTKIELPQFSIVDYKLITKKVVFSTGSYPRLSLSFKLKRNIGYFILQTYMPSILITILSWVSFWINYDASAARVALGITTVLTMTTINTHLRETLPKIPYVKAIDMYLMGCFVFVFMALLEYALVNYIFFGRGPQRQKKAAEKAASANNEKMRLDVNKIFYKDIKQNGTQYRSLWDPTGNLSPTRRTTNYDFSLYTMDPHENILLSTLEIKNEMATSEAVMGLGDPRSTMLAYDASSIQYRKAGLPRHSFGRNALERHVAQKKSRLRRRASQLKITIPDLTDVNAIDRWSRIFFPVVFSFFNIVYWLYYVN
T1 sequence (P18507 40-475): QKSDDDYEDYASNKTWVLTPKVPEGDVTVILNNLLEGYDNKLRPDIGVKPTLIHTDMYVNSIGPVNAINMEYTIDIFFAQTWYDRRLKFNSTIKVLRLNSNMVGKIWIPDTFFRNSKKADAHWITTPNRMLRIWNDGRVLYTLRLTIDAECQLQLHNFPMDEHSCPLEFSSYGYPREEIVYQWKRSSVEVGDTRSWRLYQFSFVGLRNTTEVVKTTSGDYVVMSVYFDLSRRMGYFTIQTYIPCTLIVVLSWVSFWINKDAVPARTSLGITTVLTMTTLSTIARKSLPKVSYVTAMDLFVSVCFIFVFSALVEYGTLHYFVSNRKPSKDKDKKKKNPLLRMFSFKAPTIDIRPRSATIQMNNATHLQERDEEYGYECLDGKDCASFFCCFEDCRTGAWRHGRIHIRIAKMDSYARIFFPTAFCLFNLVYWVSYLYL
human recombinant α1β3γ2 GABAA receptor, sequence (P14867 28-456): as the sequence (P14867 28-456) above
human recombinant α1β3γ2 GABAA receptor, sequence (P28472 26-473): as the sequence (P28472 26-473) above
human recombinant α1β3γ2 GABAA receptor, sequence (P18507 40-475 partner): as the sequence (P18507 40-475) above
human recombinant α3β3γ2 GABAA receptor, sequence (P34903 29-492): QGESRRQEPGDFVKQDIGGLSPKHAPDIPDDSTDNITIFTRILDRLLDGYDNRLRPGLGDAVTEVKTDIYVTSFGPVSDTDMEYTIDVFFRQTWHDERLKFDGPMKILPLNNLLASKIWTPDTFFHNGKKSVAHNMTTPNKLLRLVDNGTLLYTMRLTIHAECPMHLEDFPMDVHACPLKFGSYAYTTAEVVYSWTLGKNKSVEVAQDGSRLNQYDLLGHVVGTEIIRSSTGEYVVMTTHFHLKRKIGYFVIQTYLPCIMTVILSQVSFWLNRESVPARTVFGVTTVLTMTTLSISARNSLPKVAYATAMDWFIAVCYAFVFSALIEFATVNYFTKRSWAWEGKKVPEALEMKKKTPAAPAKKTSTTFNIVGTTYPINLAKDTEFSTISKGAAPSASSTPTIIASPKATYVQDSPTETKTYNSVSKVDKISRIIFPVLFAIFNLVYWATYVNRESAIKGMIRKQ
human recombinant α3β3γ2 GABAA receptor, sequence (P28472 26-473): as the sequence (P28472 26-473) above
human recombinant α3β3γ2 GABAA receptor, sequence (P18507 40-475 partner): as the sequence (P18507 40-475) above
human recombinant α5β3γ2 GABAA receptor, sequence (P31644 32-462): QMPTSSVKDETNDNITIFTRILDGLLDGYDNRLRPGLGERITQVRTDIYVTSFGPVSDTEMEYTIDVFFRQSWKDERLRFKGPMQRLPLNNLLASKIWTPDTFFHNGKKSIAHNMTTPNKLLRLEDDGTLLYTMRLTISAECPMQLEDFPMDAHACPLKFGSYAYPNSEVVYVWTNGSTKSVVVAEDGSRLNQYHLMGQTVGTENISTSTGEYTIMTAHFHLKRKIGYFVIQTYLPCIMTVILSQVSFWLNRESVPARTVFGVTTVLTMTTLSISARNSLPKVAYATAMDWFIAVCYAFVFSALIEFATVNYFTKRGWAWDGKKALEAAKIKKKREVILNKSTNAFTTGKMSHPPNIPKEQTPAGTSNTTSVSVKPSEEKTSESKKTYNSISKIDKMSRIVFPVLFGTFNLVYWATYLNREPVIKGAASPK
human recombinant α5β3γ2 GABAA receptor, sequence (P28472 26-473): as the sequence (P28472 26-473) above
human recombinant α5β3γ2 GABAA receptor, sequence (P18507 40-475 partner): as the sequence (P18507 40-475) above
human recombinant α1β1γ2 GABAA receptor, sequence (P14867 28-456): as the sequence (P14867 28-456) above
human recombinant α1β1γ2 GABAA receptor, sequence (P18505 26-474): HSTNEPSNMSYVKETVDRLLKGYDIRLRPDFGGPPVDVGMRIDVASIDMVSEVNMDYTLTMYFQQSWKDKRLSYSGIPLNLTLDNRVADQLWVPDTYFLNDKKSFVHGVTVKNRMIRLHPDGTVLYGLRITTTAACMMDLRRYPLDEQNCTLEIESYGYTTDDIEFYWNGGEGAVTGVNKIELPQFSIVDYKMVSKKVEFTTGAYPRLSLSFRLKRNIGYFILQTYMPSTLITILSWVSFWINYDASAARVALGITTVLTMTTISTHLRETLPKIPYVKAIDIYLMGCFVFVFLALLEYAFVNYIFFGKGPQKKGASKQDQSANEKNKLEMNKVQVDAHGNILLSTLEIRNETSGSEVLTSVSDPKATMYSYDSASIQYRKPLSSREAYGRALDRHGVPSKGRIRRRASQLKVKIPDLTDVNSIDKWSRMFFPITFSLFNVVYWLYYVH
human recombinant α1β1γ2 GABAA receptor, sequence (P18507 40-475 partner): as the sequence (P18507 40-475) above

## CN1C(=O)CN=C(c2ccccc2)c2cc(Cl)ccc21 [DZP, diazepam, reference compound]
α1β2γ2 GABAA receptor [1]; 100 nM DZP alone, α1β2γ2, 2 μM GABA
  enhancement of GABA currents: 104%
α1β2γ2 GABAA receptor [1]
  concentration applied alone required to reach 150% effect level: 360 nM
α4β3δ GABAA receptor [2]; α4β3δ, DZP alone
  potentiation of current when applied alone: did not potentiate

## O=S(=O)(O)C1CCNCC1 [P4S, piperidine-4-sulphonic acid]
α1β2γ2 GABAA receptor [3]; P4S alone
  EC50: 45 µM and 44.5 µM
α1β2γ2 GABAA receptor [3]; with 200 nM zuranolone
  EC50: 25.2 µM
α1β2γ2 GABAA receptor [3]; P4S alone, normalized to maximum current evoked by saturating GABA (100 μM)
  Emax of P4S: 25%

## C[C@@]1(O)CC[C@H]2[C@H](CC[C@@H]3[C@@H]2CC[C@]2(C)[C@@H](C(=O)Cn4cc(C#N)cn4)CC[C@@H]32)C1 [zuranolone, 3α-Hydroxy-3β-methyl-21-(4-cyano-1H-pyrazol-1’-yl)-19-nor-5β-pregnan-20-one]
PTZ-induced seizures; mouse, 0.3 mg/kg PO, non-significant trend (p = 0.06)
  latency to tonic seizures: 1033 ± 179 s
PTZ-induced seizures; mouse, 1, 3, and 10 mg/kg PO, 60 min prior to 120 mg/kg PTZ
  latency to tonic seizures: ≥ 1688 ± 56 s
[4]
  EC50: 1.26 µM
[5]
  EC50: 0.298 µM
[5]; HEK293
  Emax: 534%
[6]
  selectivity for GABAA receptors vs other ion channel and hormone receptors: selective
α1β2γ2 GABAA receptor [1]
  EC50: 0.844 µM
  concentration applied alone required to reach 150% effect level: 315 nM
α1β2γ2 GABAA receptor [1]; α1β2γ2, coapplied with 100 nM DZP
  concentration required to potentiate the current greater than 150%: 10 nM
α1β2γ2 GABAA receptor [1]; α1β2γ2, coapplied zuranolone and DZP
  interaction of zuranolone and DZP by isobolographic analysis: synergistically
α1β2γ2 GABAA receptor [1]; α1β2γ2, in the presence of 100 nM DZP
  maximal potentiation: 1084%
α1β2γ2 GABAA receptor [1]; α1β2γ2, without DZP
  maximal potentiation: 511%
glycine
  inhibition of radioligand binding: 57%
[7]
  EC50: 0.184 µM
Dentate granule cells; 0.1 μM
  tonic current density: 2.48 ± 0.7 pA/pF
  sIPSC amplitude: 99 ± 26 pA
  sIPSC decay: 10 ± 1 ms
Dentate granule cells; 1 μM
  tonic current density: 5.55 ± 1.3 pA/pF
  sIPSC amplitude: 57 ± 7 pA
  sIPSC decay: 24 ± 4 ms
Dentate granule cells; following zuranolone exposure
  sIPSC frequency: no change
α4β3δ GABAA receptor [8]
  EC50: 0.118 µM
α4β3δ GABAA receptor [8]; CHO
  Emax: 556%
[9]; oral administration
  tolerability: generally well tolerated
[9]
  pharmacokinetics following oral administration: predictable pharmacokinetics
sigma
  inhibition of radioligand binding: 87%
β-band EEG power; 0.3 mg/kg PO
  sleep or wake time: No changes in sleep or wake time
β-band EEG power; 0.3 mg/kg PO, p = 0.58
  β-band EEG power relative to vehicle: did not elicit a significant increase
β-band EEG power; 3 mg/kg PO
  time of β-band EEG power peak post dose: approximately 0.5 h
  sleep time: increased sleep time during the first hour
β-band EEG power; 3 mg/kg PO, p < 0.0005
  β-band EEG power at one hour vs vehicle: significantly greater than vehicle
β-band EEG power; 20 mg/kg PO
  time of β-band EEG power peak: ≤ 30 min
  sleep time: increased time spent in sleep during all three hours
β-band EEG power; 20 mg/kg PO, p = 0.79
  β-band EEG power at one hour vs vehicle: not significantly different from vehicle
[10]
  antagonist activity: 96%
α1β2γ2 GABAA receptor [11]
  EC50: 0.43 µM
[12]
  EC50: 0.293 µM
[12]; HEK293
  Emax: 291%
[13]
  EC50: 0.78 µM
[14]
  EC50: 0.39 µM
[14]; HEK293
  Emax: 684%
[15]
  brain concentrations: 60 to 143 ng/g
[16]; 10 mg/kg IP
  time of maximum plasma concentration (Cmax) post dose: 30 min
[16]; 10 mg/kg PO
  time of maximum plasma concentration (Cmax) post dose: 30 min
[16]; ip
  Cmax: 3.2 µg/mL
  bioavailability: 89%
[16]; po
  Cmax: 1.33 µg/mL
  bioavailability: 62%
[17]; 0.3 mg/kg
  concentration at 60 min: 0.022 µg/mL
[17]; 3 mg/kg
  concentration at 60 min: 0.301 µg/mL
[17]; 20 mg/kg
  concentration at 60 min: 1.47 µg/mL
[18]
  EC50: 0.516 µM
8 cardiac ion channels
  effects at 8 cardiac ion channels: no significant effects
[19]
  effects at 22 nuclear hormone receptors: no significant effects
α4β3δ GABAA receptor [2]
  EC50: 0.135 µM
